Experimental findings from PubChem BioAssay AID492983 (Johns Hopkins Ion Channel Center, 2010) are described below.

The assay concerns the target Short transient receptor potential channel 4 (Mus musculus) (UniProt Q9QUQ5). As to the kind of experiment: TRPC4 channel current block, SAR follow-up, orthogonal assay, cell-based, manual patch clamp, HEK TRPC4beta/mu-opioid (AID 492983). Conditions: whole-cell patch clamp currents, at 1 µM, stronger effect = higher value. The essentials: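 System: HEK293 cells expressing TRPC4beta and mu-opioid receptor; buffer or medium: pipette solution with ~400 nM free Ca2+, external solution pH 7.4; also added: 10 µM carbachol with 0.1 µM DAMGO; times: compound pretreatment longer than 2 min before agonists, 22 °C; measured by: whole-cell voltage-clamp recording with voltage ramps; benchmarks: compound-free cells as reference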
(In patch-clamp work, channel activity is measured electrically.)

Each structure is given as a SMILES string.

In general, inhibition refers to the drop in the measured response relative to a control, in per cent.

Chain of Short transient receptor potential channel 4 (Mus musculus) (Q9QUQ5 whole entry, looked up): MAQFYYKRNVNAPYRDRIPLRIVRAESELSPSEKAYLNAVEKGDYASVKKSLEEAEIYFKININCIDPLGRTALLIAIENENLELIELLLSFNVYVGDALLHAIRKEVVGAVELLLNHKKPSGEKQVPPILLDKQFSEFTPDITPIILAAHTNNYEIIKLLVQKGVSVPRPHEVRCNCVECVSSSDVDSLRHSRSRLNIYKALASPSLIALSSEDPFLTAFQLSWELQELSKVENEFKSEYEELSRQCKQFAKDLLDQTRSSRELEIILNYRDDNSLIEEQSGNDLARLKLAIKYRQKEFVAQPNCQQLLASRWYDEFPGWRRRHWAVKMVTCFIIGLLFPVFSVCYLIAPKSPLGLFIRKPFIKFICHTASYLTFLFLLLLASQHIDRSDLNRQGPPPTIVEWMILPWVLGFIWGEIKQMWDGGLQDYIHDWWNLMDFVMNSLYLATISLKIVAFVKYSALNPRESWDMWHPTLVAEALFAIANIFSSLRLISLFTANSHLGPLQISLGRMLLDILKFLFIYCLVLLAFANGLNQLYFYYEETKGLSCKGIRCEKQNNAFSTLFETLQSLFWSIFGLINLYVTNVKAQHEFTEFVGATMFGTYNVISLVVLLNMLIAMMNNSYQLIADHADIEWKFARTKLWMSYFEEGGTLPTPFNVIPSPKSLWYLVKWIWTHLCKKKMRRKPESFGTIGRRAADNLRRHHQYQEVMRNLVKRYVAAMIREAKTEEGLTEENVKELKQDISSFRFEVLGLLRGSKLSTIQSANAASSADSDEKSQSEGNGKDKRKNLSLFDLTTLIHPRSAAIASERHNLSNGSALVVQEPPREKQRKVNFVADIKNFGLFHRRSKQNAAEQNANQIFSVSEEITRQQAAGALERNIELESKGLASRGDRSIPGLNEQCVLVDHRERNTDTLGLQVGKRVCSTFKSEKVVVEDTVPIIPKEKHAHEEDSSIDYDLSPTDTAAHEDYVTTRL

As for `Cc1cc(N2CCCCC2)nc2ccccc12`, the inhibition at -100 mV was 69.5%. Further, the inhibition at +100 mV (measured here: outward current at +100 mV) amounted to 29.2%.
